Data set [1] concerns the target Cannabinoid receptor 1 (Homo sapiens) (UniProt P21554). To be noted: HEK293.
A short description of data set [2]: Cytotoxicity against mouse NIH/3T3 cells assessed as cell viability after 24 hrs by neutral red uptake test. In kind it is cell-based. To be noted: NIH3T3, 24 h.
Data set [3] is described as follows: Kinetic solubility in DMSO solution at pH 1.0 after 2 hrs by HPLC-UV analysis. To be noted: read-out: Kinetic_solubility. Type of data set: physicochemical.
A short description of data set [4]: Kinetic solubility in DMSO solution at pH 7.4 after 2 hrs by HPLC-UV analysis. In kind it is physicochemical. Particulars: for solubility kinetic at 2 h: DMSO solution, pH 7.4, read-out: Kinetic_solubility; for log(Kinetic_solubility): pH 7.4, 2 h.
Data set [5] has as its target T1, Cannabinoid receptor 2 (Homo sapiens, UniProt P34972). Put plainly: Displacement of [3H]-CP-55940 from human recombinant CB2 receptor expressed in HEK293 cells after 90 mins by Competition binding assay. Type of data set: cell-based.
The species entered for a further data set is Homo sapiens. Briefly: Selectivity index, ratio of Ki for recombinant human CB1 receptor to Ki for recombinant human CB2 receptor.
The target of data set [6] is T1, Cannabinoid receptor 2. Put plainly: Inverse agonist activity at recombinant human CB2 receptor expressed in CHO-K1 cells assessed as increase in […]-induced cAMP production by luminescence assay. In kind it is functional, cell-based. A digest of the protocol: (§1)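 CHO-K1 cells overexpressing human CB2, 30000 per well, left overnight at 37 °C, 5% CO2, then given compound dose–response with NKH477 (3× solution of 25 μM) to stimulate adenylate cyclase. cAMP read by enzyme-fragment-complementation chemiluminescence; response normalised to NKH477 alone as 100%. Mean ± SEM of two independent experiments in triplicate.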

In data set [7] the target is T1, Cannabinoid receptor 2. Put plainly: Inverse agonist activity at recombinant human CB2 receptor expressed in CHO-K1 cells assessed as increase in […]-induced cAMP production by luminescence assay relative to AM630. Type of data set: functional, cell-based. A digest of the protocol:
as §1

SMILES strings stand for the structures. ≈ marks a conversion by molar mass, not a printed value.

Cannabinoid receptor 1 (Homo sapiens), sequence (P21554 whole entry): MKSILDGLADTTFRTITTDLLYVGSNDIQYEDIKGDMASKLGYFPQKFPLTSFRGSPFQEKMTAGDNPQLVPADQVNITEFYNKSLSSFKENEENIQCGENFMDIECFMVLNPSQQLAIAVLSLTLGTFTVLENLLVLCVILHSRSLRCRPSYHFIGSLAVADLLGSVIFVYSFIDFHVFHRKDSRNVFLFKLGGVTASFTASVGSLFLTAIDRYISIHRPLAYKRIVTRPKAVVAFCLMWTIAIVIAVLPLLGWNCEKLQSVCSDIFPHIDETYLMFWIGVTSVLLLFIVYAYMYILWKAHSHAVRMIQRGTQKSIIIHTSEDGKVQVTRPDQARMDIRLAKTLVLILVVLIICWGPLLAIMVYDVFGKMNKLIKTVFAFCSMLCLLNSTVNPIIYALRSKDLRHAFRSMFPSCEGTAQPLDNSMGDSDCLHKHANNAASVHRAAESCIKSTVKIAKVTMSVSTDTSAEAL
T1 sequence (P34972 whole entry): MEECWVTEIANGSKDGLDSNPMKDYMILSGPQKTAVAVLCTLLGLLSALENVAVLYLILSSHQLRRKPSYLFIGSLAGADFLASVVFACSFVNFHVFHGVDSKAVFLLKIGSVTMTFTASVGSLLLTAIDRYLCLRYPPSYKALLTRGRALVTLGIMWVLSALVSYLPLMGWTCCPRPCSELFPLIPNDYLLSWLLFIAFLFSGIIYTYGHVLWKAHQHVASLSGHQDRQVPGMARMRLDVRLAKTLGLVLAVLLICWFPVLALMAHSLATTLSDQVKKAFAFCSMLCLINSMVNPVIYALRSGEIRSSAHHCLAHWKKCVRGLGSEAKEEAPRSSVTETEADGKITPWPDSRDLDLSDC

Compound `Cc1ccc(Cn2nc(C(=O)N[C@@H]3C(C)(C)[C@@H]4CC[C@@]3(C)C4)cc2-c2ccc(Cl)c(C)c2)cc1` gave a Kieq in data set [1] greater than 2820 nM.

For `CCCCCn1c2c(c(O)c(C(=O)NC34CC5CC(CC(C5)C3)C4)c1=O)CCCC2`, the IC50 in data set [2] was found to be 15 µM. The solubility kinetic at 2 h in data set [3] was 0.1 µg/mL (≈ 0.242 µM). Moreover, in data set [4], the solubility kinetic at 2 h is 1.3 µg/mL (≈ 3.15 µM) and the “log(Kinetic_solubility)” value was -5.5.

Consider `CCCCCn1cc(C(=O)NC23CC4CC(CC(C4)C2)C3)c(=O)c2ccc(F)cc21`, for which the Kieq worked out at 0.8 nM on Cannabinoid receptor 2 [5] and 30.5 nM in data set [1]. The Ratio Ki in the data set listed under Homo sapiens is 38. For the same compound, in data set [2], the IC50 was determined as 74 µM. The solubility kinetic at 2 h was 0.05 µg/mL (≈ 0.122 µM) in data set [3] and 0.014 µg/mL (≈ 0.0341 µM) in data set [4]. In addition, the “log(Kinetic_solubility)” value in data set [4] is listed as -7.47.

As for `CCCCCn1c(=O)c(C(=O)NC23CC4CC(CC(C4)C2)C3)c(O)c2ccccc21`, the figures for the IC50 (on Cannabinoid receptor 2 [5]; in data set [2]) were 0.002 µM and 74 µM, respectively. Further, the EC50 at Cannabinoid receptor 2 [6] turned out to be 0.0024 µM. Further, the solubility kinetic at 2 h turned out to be 0.23 µg/mL (≈ 0.563 µM) in data set [3] and 1.4 µg/mL (≈ 3.43 µM) in data set [4]. Further, the “log(Kinetic_solubility)” value in data set [4] is on record as -5.47. Also, the Efficacy at Cannabinoid receptor 2 [7] is less than 50%.

On to `COc1ccc(CNC(=O)c2c(O)c3cc(-c4cccs4)ccc3n(CCCCO)c2=O)cc1`, for which the values for the Kieq (at Cannabinoid receptor 2 [5]; in data set [1]) were 2240 nM and greater than 10000 nM, respectively. Also, in the data set listed under Homo sapiens, the Ratio Ki was greater than 4.

For `CCCCCn1c(=O)c(C(=O)NC23CC4CC(CC(C4)C2)C3)c(O)c2cc(C(C)C)c(F)cc21`, the figures for the Kieq (at Cannabinoid receptor 2 [5]; in data set [1]) were 66.4 nM and greater than 10000 nM, respectively. The Ratio Ki in the data set listed under Homo sapiens is greater than 150. For the same compound, the IC50 in data set [2] is 13 µM.

In the case of `CN(C)CCn1cc(C(=O)NC23CC4CC(CC(C4)C2)C3)c(=O)c2ccc(F)cc21`, the values for the Kieq (on Cannabinoid receptor 2 [5]; in data set [1]) were 60 nM and 501 nM, respectively. In the data set filed under Homo sapiens, the Ratio Ki is 8. Besides, the IC50 in data set [2] stood at 15 µM. Moreover, the values for the solubility kinetic at 2 h in data set [3] and in data set [4] were 170 µg/mL (≈ 414 µM) and 5.6 µg/mL (≈ 13.6 µM), respectively. Also, the “log(Kinetic_solubility)” value in data set [4] was -4.87.

With `CCCCCn1c(=O)c(C(=O)NCc2ccc(OC)cc2)c(O)c2cc(-c3cccs3)ccc21`, the Kieq on Cannabinoid receptor 2 [5] was 19.7 nM; in data set [1], 159 nM. The Ratio Ki in the data set listed under Homo sapiens is 8.

Take `CCCCCn1cc(C(=O)NC23CC4CC(CC(C4)C2)C3)c(=O)c2cc(C(C)C)ccc21`: in data set [2], the IC50 was 14 µM. In addition, in data set [3], the solubility kinetic at 2 h stood at 0.21 µg/mL (≈ 0.483 µM). Also, in data set [4], the solubility kinetic at 2 h is 1 µg/mL (≈ 2.3 µM) and the “log(Kinetic_solubility)” value was -5.64.

On to `COCCOCn1cc(C(=O)NC23CC4CC(CC(C4)C2)C3)c(=O)c2ccc(F)cc21`, for which the results for the Kieq (at Cannabinoid receptor 2 [5]; in data set [1]) were 56 nM and greater than 10000 nM, respectively. Also, the Ratio Ki in the data set listed under Homo sapiens was greater than 177.

Regarding `COCCOCn1cc(C(=O)NC23CC4CC(CC(C4)C2)C3)c(=O)c2cc(C(C)C)ccc21`, the Kieq was 480 nM on Cannabinoid receptor 2 [5] and greater than 10000 nM in data set [1]. Also, the Ratio Ki in the data set filed under Homo sapiens was greater than 20.

In the case of `CC(C)c1cc2c(=O)c(C(=O)NC34CC5CC(CC(C5)C3)C4)cn(CCN(C)C)c2cc1F`, the Kieq on Cannabinoid receptor 2 [5] is 11.4 nM; in data set [1] it was 717 nM. Besides, in the data set filed under Homo sapiens, the Ratio Ki came out at 63. In addition, the results for the solubility kinetic at 2 h in data set [3] and in data set [4] were 35.5 µg/mL (≈ 78.3 µM) and 12.1 µg/mL (≈ 26.7 µM), respectively. In addition, the “log(Kinetic_solubility)” value in data set [4] is -4.57.

On to `CCCCCn1c(=O)c(C(=O)NC23CC4CC(CC(C4)C2)C3)c(O)c2ccc(F)cc21`, for which the figures for the IC50 (on Cannabinoid receptor 2 [5]; in data set [2]) were 0.0035 µM and 19 µM, respectively. Besides, the Kieq at Cannabinoid receptor 2 [5] was 0.93 nM; in data set [1], 1280 nM. Besides, the Ratio Ki in the data set filed under Homo sapiens is 1380. Further, the EC50 at Cannabinoid receptor 2 [6] amounted to 0.0179 µM. Besides, the solubility kinetic at 2 h in data set [3] came to 0.17 µg/mL (≈ 0.399 µM); in data set [4], 1.5 µg/mL (≈ 3.52 µM). The “log(Kinetic_solubility)” value in data set [4] is listed as -5.45. For the same compound, the Efficacy at Cannabinoid receptor 2 [7] was less than 50%.

In the case of `CCCCCn1cc(C(=O)NC23CC4CC(CC(C4)C2)C3)c(=O)c2cc(-c3ccccc3)ccc21`, the Kieq is 3.8 nM on Cannabinoid receptor 2 [5] and greater than 10000 nM in data set [1]. Besides, in the data set filed under Homo sapiens, the Ratio Ki is greater than 2660.

`CCCCCn1cc(C(=O)NC23CC4CC(CC(C4)C2)C3)c(=O)c2ccccc21`: the Kieq at Cannabinoid receptor 2 [5] came to 4.7 nM; in data set [1], 42.1 nM. The Ratio Ki in the data set listed under Homo sapiens is 9.

As to `CC(C)c1ccc2c(c1)c(=O)c(C(=O)NC13CC4CC(CC(C4)C1)C3)cn2CCN1CCS(=O)(=O)CC1`, the Kieq at Cannabinoid receptor 2 [5] is 1930 nM; in data set [1], greater than 10000 nM. Moreover, the Ratio Ki in the data set listed under Homo sapiens was greater than 5.

For `CC(C)c1ccc2c(c1)c(=O)c(C(=O)NC13CC4CC(CC(C4)C1)C3)cn2CCN(C)C`, the Kieq was 146 nM at Cannabinoid receptor 2 [5] and greater than 10000 nM in data set [1]. In addition, the Ratio Ki in the data set listed under Homo sapiens was greater than 68. Also, the IC50 in data set [2] is 5 µM. The figures for the solubility kinetic at 2 h in data set [3] and in data set [4] were 31.5 µg/mL (≈ 72.3 µM) and 4.5 µg/mL (≈ 10.3 µM), respectively. For the same compound, the “log(Kinetic_solubility)” value in data set [4] is reported as -4.99.

As for `CCCCCn1c(=O)c(C(=O)NC23CC4CC(CC(C4)C2)C3)c(O)c2cc(C(C)C)ccc21`, the IC50 at Cannabinoid receptor 2 [5] amounted to 0.0037 µM; in data set [2], 13 µM. Also, the Kieq at Cannabinoid receptor 2 [5] stood at 0.53 nM; in data set [1], 1240 nM. The Ratio Ki in the data set filed under Homo sapiens turned out to be 2350. The 50% effective concentration (EC50) on Cannabinoid receptor 2 [6] was 0.0026 µM. In addition, the solubility kinetic at 2 h in data set [3] turned out to be 0.02 µg/mL (≈ 0.0444 µM); in data set [4], 1.9 µg/mL (≈ 4.22 µM). Further, in data set [4], the “log(Kinetic_solubility)” value is -5.38. In addition, the Efficacy at Cannabinoid receptor 2 [7] is less than 50%.

For `CCCCCn1cc(C(=O)NC23CC4CC(CC(C4)C2)C3)c(=O)c2cc(C(C)C)c(F)cc21`, the IC50 in data set [2] came to 9 µM.

On to `CCCCCn1c(=O)c(C(=O)NC23CC4CC(CC(C4)C2)C3)cc2cc(C(C)C)ccc21`, for which the IC50 in data set [2] is 92 µM.

With `CCCCCn1cc(C(=O)NC23CC4CC(CC(C4)C2)C3)c(=O)c2ccc(Sc3ccccc3)cc21`, the values for the Kieq (on Cannabinoid receptor 2 [5]; in data set [1]) were 1.6 nM and 5.3 nM, respectively. Moreover, the Ratio Ki in the data set listed under Homo sapiens stood at 3.3.

Take `O=C(NCc1ccc(F)cc1)c1c(O)c2cc(-c3ccco3)ccc2n(CCCCO)c1=O`: the Kieq was 253 nM at Cannabinoid receptor 2 [5] and 1580 nM in data set [1]. In addition, the Ratio Ki in the data set filed under Homo sapiens was determined as 6.

Take `O=C(NC12CC3CC(CC(C3)C1)C2)c1cn(CCN2CCS(=O)(=O)CC2)c2cc(F)ccc2c1=O`: the Kieq came out at 246 nM on Cannabinoid receptor 2 [5] and 1900 nM in data set [1]. Further, in the data set filed under Homo sapiens, the Ratio Ki amounted to 8.

As for `O=C(NCC1CCCCC1)c1c(O)c2ccccc2n(CCCCO)c1=O`, the Kieq was 41.3 nM on Cannabinoid receptor 2 [5] and 829 nM in data set [1]. In the data set listed under Homo sapiens, the Ratio Ki turned out to be 20.

These data come from ChEMBL document CHEMBL3779817, “Investigations on the 4-Quinolone-3-carboxylic Acid Motif. 7. Synthesis and Pharmacological Evaluation of 4-Quinolone-3-carboxamides and 4-Hydroxy-2-quinolone-3-carboxamides as High Affinity Cannabinoid Receptor 2 (CB2R) Ligands with Improved Aqueous Solubility” (J Med Chem, 2016).
